In ChEMBL document CHEMBL4138242, “Synthesis and antibacterial evaluation of novel cationic chalcone derivatives possessing broad spectrum antibacterial activity” (Eur J Med Chem, 2018):
Active and inactive are the calls of the source. The calls are words filed in the database; no cut-off is given here.

Test system: Staphylococcus aureus
Experiment: Bactericidal activity against Staphylococcus aureus ATCC 29213 at 6 times MIC after 6 hrs by time-kill assay
Type: functional, organism-based
How it was run: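 An overnight culture was diluted 1:10,000 in MHB and grown at 37 °C and 225 rpm for 2 h or 5 h. It was then challenged in tubes at 6× and 8× MIC, with vancomycin (6 µg/mL) as comparator. At intervals, aliquots were pelleted, resuspended in PBS, and tenfold dilutions plated on MHA overnight at 37 °C to give CFU/mL. Biological replicates were run.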

For `CN[C@H](CC(C)C)C(=O)N[C@H]1C(=O)N[C@@H](CC(N)=O)C(=O)N[C@H]2C(=O)N[C@H]3C(=O)N[C@H](C(=O)N[C@H](C(=O)O)c4cc(O)cc(O)c4-c4cc3ccc4O)[C@H](O)c3ccc(c(Cl)c3)Oc3cc2cc(c3O[C@@H]2O[C@H](CO)[C@@H](O)[C@H](O)[C@H]2O[C@H]2C[C@](C)(N)[C@H](O)[C@H](C)O2)Oc2ccc(cc2Cl)[C@H]1O`, the Activity was “inactive”.
